Results published in ChEMBL document CHEMBL1121916, “Structure-activity relationships in dihydropteroate synthase inhibition by sulfanilamides. Comparison with the antibacterial activity” (J Med Chem, 1981).

Key:
[1] = Inhibition of Escherichia coli (K12J53) Dihydopteroate synthase.
How it was run: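 Ammonium sulfate fraction (30–70%) from alumina-disrupted E. coli K12J53 grown on brain-heart infusion agar at 37 °C; it contains both pyrophosphokinase and synthase. Read-out was [14C]dihydropteroate. The 50% inhibitory concentration came from 1/dpm vs. concentration plots, divided by p-aminobenzoate concentration (EII50).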

[2] = system: Escherichia coli; assay: In vitro inhibition of Escherichia coli (K12J53) growth.
[3] = PKa value was measured; assay type: physicochemical

SMILES | EII50 [1] | GII50 [2] | pKa [3]
Cn1cccn/c1=N\S(=O)(=O)c1ccc(N)cc1 | 31.2 | > 100000 | –
N=C(N)NS(=O)(=O)c1ccc(N)cc1 | 10.2 | – | –
Nc1ccc(S(=O)(=O)Nc2nccs2)cc1 [SULFATHIAZOLE] | 0.9 | – | 7.23
N#CNS(=O)(=O)c1ccc(N)cc1 | 8 | > 50000 | 2.92
CN(c1ccccn1)S(=O)(=O)c1ccc(N)cc1 | 30 | 40000 | –
Nc1ccc(S(=O)(=O)Nc2ccccn2)cc1 [SULFAPYRIDINE] | 4.2 | – | 8.56
NC(=O)NS(=O)(=O)c1ccc(N)cc1 [SULFACARBAMIDE] | 8.4 | – | 5.42
Cc1nnc(NS(=O)(=O)c2ccc(N)cc2)s1 [SULFAMETHIZOLE] | 0.4 | – | 5.22
CN(C)S(=O)(=O)c1ccc(N)cc1 | 82 | > 35000 | –
CN(c1nccs1)S(=O)(=O)c1ccc(N)cc1 | 35.4 | > 10000 | –
Cc1cc(C)n(C)/c(=N/S(=O)(=O)c2ccc(N)cc2)n1 | 26 | 52000 | –
Nc1ccc(S(N)(=O)=O)cc1 | 25 | – | –
CN(c1ncccn1)S(=O)(=O)c1ccc(N)cc1 | 9.2 | 10000 | –
CC(=O)NS(=O)(=O)c1ccc(N)cc1 [SULFACETAMIDE] | 4.44 | – | 5.38
Cn1ccs/c1=N\S(=O)(=O)c1ccc(N)cc1 | 13.4 | > 10000 | –
Nc1ccc(S(=O)(=O)NC(=O)c2ccccc2)cc1 [SULFABENZAMIDE] | 5.2 | – | 4.57
Cn1cccc/c1=N/S(=O)(=O)c1ccc(N)cc1 | 8 | 30000 | –
Cc1cc(C)nc(N(C)S(=O)(=O)c2ccc(N)cc2)n1 | 10.8 | – | –
COc1cc(NS(=O)(=O)c2ccc(N)cc2)nc(OC)n1 [SULFADIMETHOXINE] | 0.85 | – | 5.98
CNS(=O)(=O)c1ccc(N)cc1 | 32.4 | 60000 | 10.8
Cc1cc(C)nc(NS(=O)(=O)c2ccc(N)cc2)n1 [SULFAMETHAZINE] | 1.92 | – | 7.51
Nc1ccc(S(=O)(=O)Nc2ncccn2)cc1 | 2.56 | – | –
